Source: ChEMBL document CHEMBL2390955, “Synthesis of novel strobilurin-pyrimidine derivatives and their antiproliferative activity against human cancer cell lines” (Bioorg Med Chem Lett, 2013)

Columns and labels:
[1] = tested on: HL-60; assay: Cytotoxicity against human HL60 cells assessed as growth inhibition by MTT assay; format: functional, cell-based
How it was run: (§1)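 Growth inhibition of EC9706, HL60, MCF-7 or SMMC7721 human cancer cells measured by MTT assay, with the IC50 reported as the potency value.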

[2] = tested on: A549; assay: Cytotoxicity against human A549 cells assessed as growth inhibition by SRB assay; format: functional, cell-based
How it was run: (§2)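 A549 growth inhibition measured by sulforhodamine B (SRB) staining, with the IC50 reported as the potency value.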

[3] = tested on: SMMC-7721; assay: Cytotoxicity against human SMMC7721 cells assessed as growth inhibition by MTT assay; format: functional, cell-based; how it was run: as §1
[4] = tested on: MCF7; assay: Cytotoxicity against human MCF7 cells assessed as growth inhibition by MTT assay; format: functional, cell-based; how it was run: as §1
[5] = Cytotoxicity against human EC9706 cells assessed as growth inhibition by MTT assay; format: functional, cell-based; how it was run: as §1
[6] = tested on: HL-60; assay: Cytotoxicity against human HL60 cells assessed as growth inhibition; format: functional, cell-based; how it was run: as §1
[7] = tested on: A549; assay: Cytotoxicity against human A549 cells assessed as growth inhibition; format: functional, cell-based; how it was run: as §2
[8] = tested on: HL-60; assay: Ratio of doxorubicin IC50 to compound IC50 for human HL60 cells; format: functional

Compound | IC50 [1] [µM] | IC50 [2] [µM] | other results
CO/C=C(/C(=O)OC)c1ccccc1COc1cc(C(F)(F)F)nc(Nc2ccc(Cl)cc2Cl)n1 [SYP-11277] | > 100 | > 100 | 
CCNc1nc(OCc2ccccc2/C(=C\OC)C(=O)OC)cc(C(F)(F)F)n1 | 0.3 | 3.2 | 
CO/C=C(/C(=O)OC)c1ccccc1COc1cc(C(F)(F)F)nc(Nc2ccc(Cl)cc2)n1 | 19 | 1.3 | 
CO/C=C(/C(=O)OC)c1ccccc1COc1cc(C(F)(F)F)nc(NC(C)C)n1 | 3.4 | 9.8 | 
CO/C=C(/C(=O)OC)c1ccccc1COc1nc(Nc2ccccc2)nc(C(F)(F)F)c1C | 0.7 | 7.4 | 
CO/C=C(/C(=O)OC)c1ccccc1COc1nc(Nc2ccc(Cl)cc2Cl)nc(C(F)(F)F)c1C | 2.9 | 0.4 | IC50 [3]: 4.6 µM; IC50 [4]: 14.2 µM; IC50 [5]: 0.44 µM
CO/C=C(/C(=O)OC)c1ccccc1COc1cc(C(F)(F)F)nc(Nc2c(F)cccc2F)n1 | 12.1 | 41.4 | 
CO/C=C(/C(=O)OC)c1ccccc1COc1cc(C(F)(F)F)nc(NC2CC2)n1 | 6.5 | 10 | 
CO/C=C(/C(=O)OC)c1ccccc1COc1cc(C(F)(F)F)nc(N2CCCCC2)n1 | 51.6 | 4.9 | 
CNc1nc(OCc2ccccc2/C(=C\OC)C(=O)OC)cc(C(F)(F)F)n1 | 76.7 | 93.7 | 
COc1cccc2c1C(=O)c1c(O)c3c(c(O)c1C2=O)C[C@@](O)(C(=O)CO)C[C@@H]3O[C@H]1C[C@H](N)[C@H](O)[C@H](C)O1 [DOXORUBICIN] | 0.082 | 0.5 | 
CO/C=C(/C(=O)OC)c1ccccc1COc1nc(Nc2ccc(Cl)cc2)nc(C(F)(F)F)c1C | 0.7 | 5.5 | 
CO/C=C(/C(=O)OC)c1ccccc1COc1cc(C(F)(F)F)nc(OC(C)C)n1 | 6.9 | 9.8 | 
CO/C=C(/C(=O)OC)c1ccccc1COc1cc(C(F)(F)F)nc(Nc2ccc(F)c(F)c2F)n1 | 13.6 | 1 | 
CO/C=C(/C(=O)OC)c1ccccc1COc1cc(C(F)(F)F)nc(N(C)C)n1 | 11.1 | 6 | 
CO/C=C(/C(=O)OC)c1ccccc1COc1cc(C(F)(F)F)nc(Nc2ccc(F)cc2F)n1 | 4.8 | 1 | 
CO/C=C(/C(=O)OC)c1ccccc1COc1nc(Nc2ccc(F)c(F)c2F)nc(C(F)(F)F)c1C | 0.8 | 5 | 
CO/C=C(/C(=O)OC)c1ccccc1COc1cc(C(F)(F)F)nc(Nc2ccccc2)n1 | 3.3 | 3 | IC50 [6]: 3.3 µM; IC50 [7]: 3 µM
CCN(CC)c1nc(OCc2ccccc2/C(=C\OC)C(=O)OC)cc(C(F)(F)F)n1 | 15 | 17.9 | 
CO/C=C(/C(=O)OC)c1ccccc1COc1nc(Nc2ccc(F)cc2F)nc(C(F)(F)F)c1C | 0.0034 | 3.1 | Ratio IC50 [8]: 24
CO/C=C(/C(=O)OC)c1ccccc1COc1cc(C(F)(F)F)nc(Nc2ccc(Cl)cc2F)n1 | 2.7 | 1.3 | 
